Data: ChEMBL document CHEMBL1124093, “Peptide derivatives of primaquine as potential antimalarial agents” (J Med Chem, 1988)

Key:
Plasmodium cynomolgi [1] = experiment: Antimalarial activity against Plasmodium cynomolgi in Rhesus monkeys (Macaca mulatta) at 1 mg/kg; cured 1 of 2
Mus musculus [2] = experiment: Antimalarial activity against Plasmodium berghei in rodent at 80 mg/Kg measured as mean survival time over control (Delta MST); type: functional
Mus musculus [3] = experiment: Antimalarial activity against Plasmodium berghei in mice (Mus musculus) at 320 mg/kg measured as number of toxic deaths occurring on days 2-5 after infection; type: ADME, organism-based; set-up: dose 320 mg/kg; conditions: in vivo
In short: (§1)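 Mice infected with blood-induced P. berghei, five animals per group, run by the Osdene et al. method. Doses are expressed as mg primaquine diphosphate/kg. The read-out is the number of deaths attributed to toxicity occurring on days 2-5 after infection.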

Mus musculus [4] = experiment: Antimalarial activity against Plasmodium berghei in mice (Mus musculus) at 160 mg/kg measured as number of toxic deaths occurring on days 2-5 after infection; type: ADME, organism-based; set-up: dose 160 mg/kg; conditions: in vivo
In short: as §1

Mus musculus [5] = experiment: Antimalarial activity against Plasmodium berghei in mice (Mus musculus) at 640 mg/kg measured as number of toxic deaths occurring on days 2-5 after infection; type: ADME, organism-based; set-up: dose 640 mg/kg; conditions: in vivo
In short: as §1

Plasmodium cynomolgi [6] = experiment: Antimalarial activity against Plasmodium cynomolgi in Rhesus monkeys (Macaca mulatta) at 0.316 mg/kg; cured 0 of 2; type: functional

## COc1cc(NC(C)CCCN)c2ncccc2c1 (stereo unspecified) [PRIMAQUINE]
Plasmodium cynomolgi [1]
  Cures: 1
Mus musculus [2]
  Delta MST: 9
Mus musculus [3]
  Toxic deaths: 5
Mus musculus [4]
  Toxic deaths: 2
Mus musculus [5]
  Toxic deaths: 5
Plasmodium cynomolgi [6]
  Cures: 0
